Reference: ChEMBL document CHEMBL1154512, “PA-824 kills nonreplicating Mycobacterium tuberculosis by intracellular NO release” (2008)
≈ marks a conversion by molar mass, not a printed value.

Tests used:
[1] = system: Mycobacterium tuberculosis; experiment: Mycobactericidal activity against Mycobacterium tuberculosis H37Rv assessed as minimum anaerobicidal concentration required for 1 log reduction in bacterial numbers after 1 week under hypoxic non replicating condition; format: functional
Method in brief: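 Mtb adapted to hypoxia was exposed to compound for 1 week. MAC taken as the micromolar concentration giving a 1 log drop in bacterial numbers.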

[2] = system: Mycobacterium tuberculosis; experiment: Bactericidal activity against Mycobacterium tuberculosis H37Rv under aerobic condition by broth dilution method; format: functional
Method in brief: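 MIC taken as the micromolar concentration inhibiting 99% of growth of an Mtb inoculum.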

[3] = molecular target: Deazaflavin-dependent nitroreductase (Mycobacterium tuberculosis) (UniProt P9WP15); experiment: Ratio of Kcat to Km for Mycobacterium tuberculosis Rv3547 expressed in Escherichia coli co-transfected with maltose-binding fusion protein
Chain of Deazaflavin-dependent nitroreductase (Mycobacterium tuberculosis) (P9WP15 whole entry, the tested form may be a part): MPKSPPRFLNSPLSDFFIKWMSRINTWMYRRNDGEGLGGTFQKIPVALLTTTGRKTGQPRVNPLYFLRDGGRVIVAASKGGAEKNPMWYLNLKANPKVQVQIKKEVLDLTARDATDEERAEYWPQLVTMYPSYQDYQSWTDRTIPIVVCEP
Method in brief: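 Ddn (Rv3547) expressed in E. coli as a maltose-binding protein fusion and purified on amylose resin. Activity followed as time- and enzyme-dependent reoxidation of reduced F420 (F420H2), with the nitroimidazole as substrate. Kinetic values given as kcat/Km (min–1 μM–1).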

[4] = molecular target: Deazaflavin-dependent nitroreductase (Mycobacterium tuberculosis) (UniProt P9WP15); experiment: Binding affinity to Mycobacterium tuberculosis Rv3547 assessed as nitrous acid production by Griess method in presence of cofactor F420H2
Method in brief: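 Purified Ddn incubated with the nitroimidazole and F420H2. Reduction monitored as nitrite formation, read with Griess reagent.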

Compound	Activity [1]	MIC99 [2]	Ratio [3]	Activity [4]
O=CN1CC(OCc2ccc(OC(F)(F)F)cc2)Cn2cc([N+](=O)[O-])nc21 (single isomer, unassigned)	31 µM	6.3 µM (≈ 2.43 µg/mL)	–	–
O=[N+]([O-])c1cn2c(n1)OC[C@H](OCc1ccc(OC(F)(F)F)cc1)C2	250 µM	110 µM (≈ 39.5 µg/mL)	0.016	–
O=[N+]([O-])c1cn2c(n1)OC[C@@H](NCCc1ccc(OC(F)(F)F)cc1)C2	2 µM	0.04 µM (≈ 0.0149 µg/mL)	–	–
O=[N+]([O-])c1cn2c(n1)NC[C@@H](OCc1ccc(OC(F)(F)F)cc1)C2	130 µM	0.8 µM (≈ 0.287 µg/mL)	–	–
O=[N+]([O-])c1cn2c(n1)SC[C@@H](OCc1ccc(OC(F)(F)F)cc1)C2	25 µM	1.2 µM (≈ 0.45 µg/mL)	–	–
O=[N+]([O-])c1cn2c(n1)OC[C@@H](NCCCc1ccc(OC(F)(F)F)cc1)C2	3.1 µM	0.08 µM (≈ 0.0309 µg/mL)	–	–
O=[N+]([O-])c1cn2c(n1)OC[C@@H](NCc1ccc(OCc3ccc(OC(F)(F)F)cc3)cc1)C2	2.1 µM	0.16 µM (≈ 0.0743 µg/mL)	–	–
O=[N+]([O-])c1cn2c(n1)OC[C@@H](OCc1ccc(OC(F)(F)F)cc1)C2 [PRETOMANID]	12 µM	0.8 µM (≈ 0.287 µg/mL)	0.145	Dose-dependent effect
CCCCc1ccc(CN[C@@H]2COc3nc([N+](=O)[O-])cn3C2)cc1	75 µM	0.78 µM (≈ 0.258 µg/mL)	–	–
O=[N+]([O-])c1cn2c(n1)OC[C@@H](NCc1ccc(OC(F)(F)F)cc1)C2	8 µM	0.4 µM (≈ 0.143 µg/mL)	–	–
O=[N+]([O-])c1cn2c(n1)OC[C@@H](NCCCCc1ccc(OC(F)(F)F)cc1)C2	8.1 µM	0.04 µM (≈ 0.016 µg/mL)	–	–
